20 molecules from ChEMBL document CHEMBL4052798, “Design, synthesis and biological evaluation of indole derivatives as Vif inhibitors” (Bioorg Med Chem Lett, 2017) can be followed below.

The test system of assay [1] is Human immunodeficiency virus 1. As to the kind of experiment: Inhibition of doxycycline-induced HIV1 Vif expressed in TREX-hVif-15 cells co-expressing EYFP-N1-tagged human A3G assessed as reduction in Vif-mediated A3G degradation by measuring fold change in mean fluorescence intensity at 50 uM by flow cytometric method. In kind it is cell-based. The gist of the method:
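TREX-hvif-15 cells with Tet-On-regulated Vif were transfected with EYFP-N1-hA3G, and Vif was induced with 1 μg/mL Dox. Compounds were tested at 50 µM. A3G-EYFP mean fluorescence intensity was expressed as fold change and scored as: no or <1-fold; 1–2; 2–3; >3. Reference groups were A3G⁺/Vif⁻ and A3G⁺/Vif⁺.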
On the technique in general: In flow cytometry, cells or beads pass a laser one at a time.

Assay [2] concerns Human immunodeficiency virus 1. As to the kind of experiment: Inhibition of doxycycline-induced HIV1 Vif expressed in TREX-hVif-15 cells co-expressing EYFP-N1-tagged human A3G assessed as restoration of Vif-induced A3G degradation level at 20 uM after 48 hrs by Western blot analysis. Format: cell-based. The gist of the method:
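TREX-hvif-15 cells were transfected with EYFP-N1-hA3G, and Vif was induced with 0.1 μg/mL Dox. Cells were treated with or without compound at 20 μM. A3G and Vif protein levels were detected by western blot, and A3G restoration was graded qualitatively, lowest to high.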
On the technique in general: Immunoblotting shows a protein as a band on a membrane.

The source made the active and inactive calls. The rule behind the calls is not given here. A value given as a limit tells only on which side of the number the result lay.

`Nc1ncccc1-c1ccc2[nH]ccc2c1`: in assay [1], the fold change (FC) lay in the range of 1 to 2. Besides, in assay [2], the inhibition entry was “Active”.
On the same counts, the results for `CS(=O)(=O)c1ccc(-c2ccc3[nH]ccc3c2)cc1` are 2 to 3 and “Active”.
In the case of `Nc1ccc(-c2ccc3[nH]ccc3c2)cn1`, in assay [1], the fold change (FC) was 2 to 3. The inhibition result in assay [2] is “Active”.
In the same order, the values of `O=Cc1cccc(-c2ccc3[nH]ccc3c2)c1` are 1 to 2 and “Active”.
In the same order, the values of `O=Cc1ccc(-c2ccc3[nH]ccc3c2)cc1` are below 1 and “inactive”.
As for `N#Cc1ccccc1-c1ccc2[nH]ccc2c1`, the fold change (FC) in assay [1] was below 1. Also, the inhibition result in assay [2] is “inactive”.
In the same order, the values of `O=C(O)c1ccnc(-c2ccc3[nH]ccc3c2)c1` are 2 to 3 and “Active”.
In the same order, the values of `O=C(O)Cc1ccc(-c2ccc3[nH]ccc3c2)cc1` are below 1 and “inactive”.
In the case of `O=C(O)c1ccc(-c2ccc3[nH]ccc3c2)nc1`, the fold change (FC) in assay [1] was above 3. For the same molecule, in assay [2], the inhibition result was “Active”.
For `c1ccc(-c2ccc3[nH]ccc3c2)nc1`, the fold change (FC) in assay [1] is below 1. The inhibition result in assay [2] is “inactive”.
With `Nc1cccnc1-c1ccc2[nH]ccc2c1`, the fold change (FC) in assay [1] is 2 to 3. Also, in assay [2], the inhibition result is “Active”.
Regarding `NC(=O)c1ccc(-c2ccc3[nH]ccc3c2)nc1`, the fold change (FC) in assay [1] lay within 2 to 3. For the same molecule, the inhibition entry in assay [2] was “Active”.
On the same counts, the results for `O=C(O)c1ccc(-c2ccc3[nH]ccc3c2)cc1` are 2 to 3 and “Active”.
Regarding `O=Cc1cccc(-c2ccc3[nH]ccc3c2)n1`, in assay [1], the fold change (FC) is 1 to 2. Moreover, the inhibition result in assay [2] was “Active”.
In the case of `NC(=O)c1ccnc(-c2ccc3[nH]ccc3c2)c1`, the fold change (FC) in assay [1] lay within 2 to 3. In assay [2], the inhibition result was “inactive”.
In the same order, the values of `O=Cc1ccccc1-c1ccc2[nH]ccc2c1` are 1 to 2 and “inactive”.
On the same counts, the results for `Nc1cccc(-c2ccc3[nH]ccc3c2)n1` are 1 to 2 and “Active”.
On the same counts, the results for `O=Cc1ccc(-c2ccc3[nH]ccc3c2)nc1` are below 1 and “inactive”.
As to `NC(=O)c1cncc(-c2ccc3[nH]ccc3c2)c1`, in assay [1], the fold change (FC) is 1 to 2. Also, the inhibition entry in assay [2] was “Active”.
Consider `COc1ccc(-c2ccc3[nH]ccc3c2)cn1`, for which the fold change (FC) in assay [1] is 1 to 2. Besides, the inhibition entry in assay [2] is “Active”.
